Assay results published in publication PMC3985442 (The Journal of Organic Chemistry, 2014).
Like-named read-outs stand apart in the source and are kept apart here.

Experiments:
His-Ste14p (yeast Icmt) [1] = molecular target: T1, His-Ste14p (yeast Icmt) (Saccharomyces cerevisiae, UniProt P32584); conditions: cited from earlier work
T1 sequence (P32584 1-239): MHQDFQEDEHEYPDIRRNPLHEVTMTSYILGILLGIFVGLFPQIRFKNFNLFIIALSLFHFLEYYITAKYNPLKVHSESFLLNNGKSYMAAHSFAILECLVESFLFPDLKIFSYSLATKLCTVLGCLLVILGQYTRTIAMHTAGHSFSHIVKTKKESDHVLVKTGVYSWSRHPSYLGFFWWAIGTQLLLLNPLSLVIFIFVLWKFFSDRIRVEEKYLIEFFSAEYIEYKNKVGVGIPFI

His-Ste14p (yeast Icmt) [2] = molecular target: T1, His-Ste14p (yeast Icmt); type: biochemical; conditions: pH 7.5, 30 °C; for Vmax: pmol of methyl groups transferred to substrate; for Vmax / Km: crude membrane preparations, 20 μM [14C]SAM, 100 mM Tris-HCl, 30 min, liquid scintillation counting; for Km: read-out: Km(app), apparent values (single SAM concentration, membrane suspension); for Vmax/Km: catalytic efficiency, from Vmax and apparent Km, crude membranes
In short: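 Membranes from yeast strain CH2704 overexpressing His-Ste14p: 100 000g pellet resuspended in 10 mM Tris-HCl pH 7.5, stored at −80 °C. Reaction: membranes plus substrate, 20 μM [14C]SAM (50–60 mCi/mmol), 100 mM Tris-HCl pH 7.5, 30 °C for 30 min. Stopped with 1 M NaOH/1% SDS; base-labile [14C]methyl diffused onto filter over scintillant, rt for 2.5 h, then counted. Km apparent: single SAM level, peptide partitions into membranes.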

[3] = tested on: His-Ste14p (crude membranes); type: binding, Saccharomyces cerevisiae; conditions: 16 in competition with 17, 5 to 200 μM
In short: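 Crude membranes (100 μg) from a Δste14 yeast strain overexpressing His-Ste14p, in 10 mM Tris-HCl pH 7.5, preincubated with increasing competitor peptide; diazirine photoprobe then added, 4 °C for 5 min. Irradiated at 365 nm, 30 min on ice. Solubilized in RIPA/10% SDS; neutravidin-agarose pulldown 2 h at 4 °C, three washes, eluted in SDS sample buffer at 65 °C for 30 min. 12% SDS-PAGE, α-Ste14p immunoblot (1:500).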

Row | Vmax (His-Ste14p (yeast Icmt) [2]) | Compound | Vmax/Km (His-Ste14p (yeast Icmt) [1]; catalytic efficiency, previously reported) | Vmax (His-Ste14p (yeast Icmt) [1]; pmol of methyl groups transferred to substrate, previously reported) | Km (His-Ste14p (yeast Icmt) [1]; read-out: Km(app), apparent values, previously reported) | Km (His-Ste14p (yeast Icmt) [2]) | Vmax/Km (His-Ste14p (yeast Icmt) [2]) | Vmax (His-Ste14p (yeast Icmt) [2]; listed as diazirine-containing peptide) | site of photolabeling, inferred from competition [3]
1 |  | CC(=O)N[C@@H](CSC/C=C(\C)CC/C=C(\C)CCC=C(C)C)C(=O)O [AFC, N-acetyl-S-farnesyl-L-cysteine] | 54 pmol min^–1 mg^–1 μM^–1 | 870 ± 15 pmol min^–1 mg^–1 | 15.9 ± 0.9 µM |  |  |  | 
2 | 217 ± 3 pmol min^–1 mg^–1 | Biotin-Peg4-K(5-Fam)YIIKGVFWDPAC(C5-m-BP)-OH [compound 19] |  |  |  | 27.8 ± 1 µM |  |  | 
3 | 1919 ± 30 pmol min^–1 mg^–1 | Biotin-Peg4-YIIKGVFWDPAC(Fr)-OH [compound 17] |  |  |  |  | 157 pmol min^–1 mg^–1 μM^–1 |  | 

Row | Compound | Vmax (His-Ste14p (yeast Icmt) [2]) | Vmax/Km (His-Ste14p (yeast Icmt) [1]; catalytic efficiency, previously reported) | Vmax (His-Ste14p (yeast Icmt) [1]; pmol of methyl groups transferred to substrate, previously reported) | Km (His-Ste14p (yeast Icmt) [1]; read-out: Km(app), apparent values, previously reported) | Km (His-Ste14p (yeast Icmt) [2]) | Vmax/Km (His-Ste14p (yeast Icmt) [2]) | Vmax (His-Ste14p (yeast Icmt) [2]; listed as diazirine-containing peptide) | site of photolabeling, inferred from competition [3]
4 | Biotin-Peg4-K(5-Fam)YIIKGVFWDPAC(C10-Diazirine)-OH [compound 16] | 947 ± 4 pmol min^–1 mg^–1 |  |  |  | 6.6 ± 0.2 µM | 143 pmol min^–1 mg^–1 μM^–1 | 947 pmol min^–1 mg^–1 | labeling the substrate binding site of His-Ste14p
